The source made the active and inactive calls.
Key:
MEF [1] = assay: Antiproliferative activity against CHOP-knock out MEF cells after 16 hrs by luminescence assay; format: functional, cell-based; conditions: Mus musculus
Summary of the method: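 Wildtype and Chop-knockout murine embryonic fibroblasts given test agent in dose-response for 16 h. Proliferation read by an ATP-based luminescent assay. Chop-null cells tested up to 20 μM; four independent experiments, triplicate samples.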

MEF [2] = assay: Antiproliferative activity against wild-type MEF cells after 16 hrs by luminescence assay; format: functional, cell-based; conditions: Mus musculus
Summary of the method: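 Wild-type murine embryonic fibroblasts, run alongside a Chop-knockout MEF line, exposed to compound in dose-response for 16 h. Proliferation read by ATP-based luminescence. EC50 reported in μM ± SEM.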

[3] = Stability in human plasma assessed as compound remaining after 180 mins by LC/MS/MS method; format: ADME, cell-free; conditions: read-out: Stability
[4] = Aqueous solubility of the compound in PBS buffer by UV-spectrophotometry; format: physicochemical
Summary of the method: (§1)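 Solubility measured in PBS and pION buffer across a biologically relevant pH range.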

UMSCC23 [5] = assay: Induction of GADD34 mRNA expression in human UM-SCC-23 cells at 0.04 to 20 uM after 6 hrs by qRT-PCR analysis; format: functional, cell-based
Summary of the method: (§2)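 UMSCC23 cells treated in dose-response for 6 h, then lysed. UPR and CHOP target gene transcripts measured by qRT-PCR, with tunicamycin as ER-stress positive control.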

[6] = Permeability of the compound at pH 5 to 7.4 by PAMPA; format: ADME
Summary of the method: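 PAMPA model of passive transcellular permeability, donor compartment at pH 5.0, 6.2 and 7.4. Compound concentration in the compartments determined by UV spectroscopy.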

[7] = Cytotoxicity against human Fa2N-4 cells assessed as cell viability after 24 hrs by luminescence assay; format: cell-based; conditions: fa2n-4, 24 h
[8] = target: Sodium-dependent dopamine transporter (Homo sapiens) (UniProt Q01959); assay: Displacement of [125I] RTI-55 from human recombinant DAT expressed in CHOK1 cells after 3 hrs; format: cell-based; conditions: CHO-K1, concentration not given here
Summary of the method: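 Profiled at 10 μM within a 67-target panel of GPCRs, nuclear receptors, transporters and ion channels. Significant inhibition defined as >50% at a single target.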

H460/T800 = assay: Antiproliferative activity against human H460/T800 cells after 24 hrs; format: functional, cell-based
[9] = Tmax in CD-1 mouse at 30 mg/kg, ip; format: ADME, organism-based; set-up: dose 30 mg/kg, route intraperitoneal; conditions: in vivo
Summary of the method: (§3)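 Male CD-1 mice, single IP dose of 30 mg/kg, 3 mice per group. Plasma concentrations determined at 7 intervals over 8 h.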

[10] = Antiproliferative activity against human HN30 cells after 24 hrs; format: functional
Summary of the method: (§4)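 Oral squamous cell carcinoma panel cells treated with increasing concentrations of test agent for 24 h in dose-response proliferation assays.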

[11] = Antiproliferative activity against human HN12 cells after 24 hrs; format: functional; summary of the method: as §4
Plasma [12] = assay: Plasma protein binding in human plasma after 4 hrs by LC/MS/MS method; format: ADME, cell-free
[13] = Cmax in CD-1 mouse at 30 mg/kg, ip; format: ADME, organism-based; set-up: dose 30 mg/kg, route intraperitoneal; conditions: in vivo; summary of the method: as §3
[14] = Aqueous solubility of the compound in pION buffer by UV-spectrophotometry; format: physicochemical; summary of the method: as §1
Liver microsome = assay: Metabolic stability in human liver microsomes after 60 mins by LC/MS/MS method; format: ADME; conditions: 1 h
[15] = Antiproliferative activity against human UM-SCC-23 cells after 24 hrs; format: functional, UMSCC23; summary of the method: as §4
UMSCC23 [16] = assay: Induction of XBP1 mRNA expression in human UM-SCC-23 cells at 0.04 to 20 uM after 6 hrs by qRT-PCR analysis; format: functional, cell-based; summary of the method: as §2
UMSCC23 [17] = assay: Induction of XBP1 mRNA expression in human UM-SCC-23 cells at 20 uM after 6 hrs by qRT-PCR analysis; format: functional, cell-based; summary of the method: as §2
HN6 = assay: Antiproliferative activity against human HN6 cells after 24 hrs; format: functional, cell-based; summary of the method: as §4
UMSCC23 [18] = assay: Induction of ERCC1 mRNA expression in human UM-SCC-23 cells at 0.04 to 20 uM after 6 hrs by qRT-PCR analysis; format: functional, cell-based; summary of the method: as §2
A253 = assay: Antiproliferative activity against human A253 cells after 24 hrs; format: functional, cell-based; summary of the method: as §4
[19] = Plasma protein binding in mouse plasma after 4 hrs by LC/MS/MS method; format: ADME, cell-free; conditions: read-out: PPB (converted)
UMSCC23 [20] = assay: Induction of CHOP mRNA expression in human UM-SCC-23 cells at 0.04 to 20 uM after 6 hrs by qRT-PCR analysis; format: functional, cell-based; summary of the method: as §2
UMSCC23 [21] = assay: Induction of CHOP mRNA expression in human UM-SCC-23 cells at 20 uM after 6 hrs by qRT-PCR analysis; format: functional, cell-based; summary of the method: as §2
Plasma [22] = assay: Stability in mouse plasma assessed as compound remaining after 180 mins by LC/MS/MS method; format: ADME, cell-free; conditions: 3 h
Liver = assay: Metabolic stability in mouse liver microsomes after 60 mins by LC/MS/MS method; format: ADME; conditions: 1 h

Sodium-dependent dopamine transporter (Homo sapiens), sequence (Q01959 whole entry): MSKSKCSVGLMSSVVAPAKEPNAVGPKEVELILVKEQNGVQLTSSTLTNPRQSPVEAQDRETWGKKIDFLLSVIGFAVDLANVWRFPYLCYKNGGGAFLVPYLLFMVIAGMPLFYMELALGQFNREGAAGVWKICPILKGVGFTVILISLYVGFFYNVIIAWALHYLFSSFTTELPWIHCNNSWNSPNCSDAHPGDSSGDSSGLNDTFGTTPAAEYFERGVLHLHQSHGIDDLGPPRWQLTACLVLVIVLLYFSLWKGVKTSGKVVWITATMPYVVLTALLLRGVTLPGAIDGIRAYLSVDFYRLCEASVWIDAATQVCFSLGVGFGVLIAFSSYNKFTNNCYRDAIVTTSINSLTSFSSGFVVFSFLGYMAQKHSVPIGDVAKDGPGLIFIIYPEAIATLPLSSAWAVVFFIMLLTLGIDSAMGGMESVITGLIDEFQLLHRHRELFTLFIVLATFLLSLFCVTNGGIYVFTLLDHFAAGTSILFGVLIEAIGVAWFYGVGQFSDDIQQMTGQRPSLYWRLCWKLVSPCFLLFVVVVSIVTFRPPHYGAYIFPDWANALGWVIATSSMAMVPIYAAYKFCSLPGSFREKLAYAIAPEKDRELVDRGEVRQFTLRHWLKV

O=C(Nc1ccc(S(=O)(=O)N2CCCCC2)cc1)c1ccc([N+](=O)[O-])o1
EC50 (MEF [1]): > 20 µM | EC50 (MEF [2]): 7.8 µM

O=C(Nc1ccc(S(=O)(=O)N2CCC(Cl)CC2)cc1)c1ccc([N+](=O)[O-])o1
remaining at 3 h [3]: 86% | EC50 (MEF [1]): > 20 µM | solubility [4]: soluble | Activity (UMSCC23 [5]): Active | permeability [6]: permeable | Activity [7]: 11 µM | inhibition [8]: 68% | EC50 (MEF [2]): 4.8 µM | Activity (H460/T800): inactive | Tmax [9]: 10.2 min | Activity [10]: 9 µM | Activity [11]: 7.2 µM | PPB (Plasma [12]): > 99% | Cmax [13]: 140 nM | solubility [14]: soluble | Stability (Liver microsome): Unstable | Activity [15]: 7.3 µM | Activity (UMSCC23 [16]): Active | Activity (UMSCC23 [17]): inactive | Activity (HN6): inactive | Activity (UMSCC23 [18]): inactive | Activity (A253): inactive | fraction unbound at 4 h [19]: 0.16 | Activity (UMSCC23 [20]): Active | Activity (UMSCC23 [21]): inactive | Stability (Plasma [22]): 52% | Stability (Liver): Unstable

CC(C)(C)C1CCN(S(=O)(=O)c2ccc(NC(=O)c3ccc([N+](=O)[O-])o3)cc2)CC1
EC50 (MEF [1]): 2.1 µM | EC50 (MEF [2]): 1.4 µM

CC1(C)CCN(S(=O)(=O)c2ccc(NC(=O)c3ccc([N+](=O)[O-])o3)cc2)CC1
EC50 (MEF [1]): 9.2 µM | EC50 (MEF [2]): 3 µM

CC1CCN(S(=O)(=O)c2ccc(NC(=O)c3ccc([N+](=O)[O-])o3)cc2)CC1
EC50 (MEF [1]): 16.3 µM | EC50 (MEF [2]): 4.6 µM

O=C(Nc1ccc(S(=O)(=O)N2CCC(F)CC2)cc1)c1ccc([N+](=O)[O-])o1
EC50 (MEF [1]): > 20 µM | EC50 (MEF [2]): 17.5 µM

From ChEMBL document CHEMBL3352780, “Discovery of Sulfonamidebenzamides as Selective Apoptotic CHOP Pathway Activators of the Unfolded Protein Response” (ACS Med Chem Lett, 2014)
